Laboratory results: paper PMC2077835 (Drug metabolism and disposition: the biological fate of …, 2006)

Experiments:
[1] = biological target: T1, CYP2A6 (Homo sapiens, UniProt P11509); experiment: DB289 consumption by recombinant CYP2A6; type: in vitro ADME; settings: 3.0 μM DB289, 50 pmol/ml P450, 15 min
How it was run: (§1)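 Baculovirus-insect-cell Supersomes coexpressing human P450 with NADPH-P450 reductase; the CYP2E1 enzyme also had cytochrome b5. 3.0 μM substrate, 50 pmol/ml P450 (100 pmol/ml for CYP2C8 and CYP2C9), in 100 mM phosphate pH 7.4 with 3.3 mM MgCl2 and 1 mM NADPH, 37°C, 15 min. Quenched in ice-cold acidified acetonitrile with deuterated internal standard, then LC/MS/MS. Percent consumed relative to 0 min; control Supersomes; duplicates.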

[2] = biological target: CYP2E1 (Homo sapiens, UniProt P05181); experiment: Inhibition of P450 activities by DB289: lauric acid 11-hydroxylation; type: in vitro ADME; settings: 3.0 μM DB289, pooled HLMs 0.25 mg/ml
Sequence of CYP2E1 (P05181 whole entry): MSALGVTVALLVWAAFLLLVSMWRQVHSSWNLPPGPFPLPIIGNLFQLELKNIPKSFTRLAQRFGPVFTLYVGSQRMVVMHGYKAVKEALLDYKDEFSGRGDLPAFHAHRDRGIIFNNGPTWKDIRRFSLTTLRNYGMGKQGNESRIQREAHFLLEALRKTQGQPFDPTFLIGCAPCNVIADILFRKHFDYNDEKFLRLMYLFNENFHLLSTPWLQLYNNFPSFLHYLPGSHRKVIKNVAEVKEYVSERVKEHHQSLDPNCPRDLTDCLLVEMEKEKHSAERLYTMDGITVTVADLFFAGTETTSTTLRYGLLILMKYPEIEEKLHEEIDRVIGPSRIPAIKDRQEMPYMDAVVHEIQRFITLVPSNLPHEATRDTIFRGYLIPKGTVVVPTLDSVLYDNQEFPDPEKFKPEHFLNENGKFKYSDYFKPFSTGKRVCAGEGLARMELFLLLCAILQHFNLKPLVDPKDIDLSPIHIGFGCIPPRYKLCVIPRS
How it was run: (§2)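 Test compound (3.0 μM) was preincubated 0 and 15 min with pooled microsomes (0.25 mg/ml) and 2 mM NADPH (final concentrations). A P450-selective marker substrate was then added and marker activity measured. Reference selective chemical inhibitors were run for comparison (none for CYP4A11). Solvent-only controls.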

[3] = biological target: T2, CYP2C19 (Homo sapiens, UniProt P33261); experiment: Inhibition of P450 activities by DB289: S-mephenytoin 4′-hydroxylation; type: in vitro ADME; settings: 3.0 μM DB289, pooled HLMs 0.25 mg/ml
T2 sequence (P33261 whole entry): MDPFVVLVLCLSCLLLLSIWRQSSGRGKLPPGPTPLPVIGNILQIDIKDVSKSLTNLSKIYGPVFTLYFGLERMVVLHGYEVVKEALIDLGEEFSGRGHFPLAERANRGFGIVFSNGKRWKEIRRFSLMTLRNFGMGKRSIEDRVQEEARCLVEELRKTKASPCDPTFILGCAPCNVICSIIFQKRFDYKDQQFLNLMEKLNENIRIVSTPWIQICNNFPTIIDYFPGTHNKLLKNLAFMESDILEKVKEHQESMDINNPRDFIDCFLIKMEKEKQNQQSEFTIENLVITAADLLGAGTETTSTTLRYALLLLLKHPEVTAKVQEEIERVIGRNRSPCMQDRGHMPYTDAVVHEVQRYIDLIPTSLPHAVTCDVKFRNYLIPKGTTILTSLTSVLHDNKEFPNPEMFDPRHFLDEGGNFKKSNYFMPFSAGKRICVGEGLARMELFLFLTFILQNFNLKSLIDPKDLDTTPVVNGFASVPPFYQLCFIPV
How it was run: as §2

[4] = biological target: recombinant human CYP2C8 (Homo sapiens, UniProt P10632); experiment: DB289 consumption by recombinant CYP2C8; type: in vitro ADME; settings: 3.0 μM DB289, 100 pmol/ml P450, 15 min
Sequence of recombinant human CYP2C8 (P10632 whole entry): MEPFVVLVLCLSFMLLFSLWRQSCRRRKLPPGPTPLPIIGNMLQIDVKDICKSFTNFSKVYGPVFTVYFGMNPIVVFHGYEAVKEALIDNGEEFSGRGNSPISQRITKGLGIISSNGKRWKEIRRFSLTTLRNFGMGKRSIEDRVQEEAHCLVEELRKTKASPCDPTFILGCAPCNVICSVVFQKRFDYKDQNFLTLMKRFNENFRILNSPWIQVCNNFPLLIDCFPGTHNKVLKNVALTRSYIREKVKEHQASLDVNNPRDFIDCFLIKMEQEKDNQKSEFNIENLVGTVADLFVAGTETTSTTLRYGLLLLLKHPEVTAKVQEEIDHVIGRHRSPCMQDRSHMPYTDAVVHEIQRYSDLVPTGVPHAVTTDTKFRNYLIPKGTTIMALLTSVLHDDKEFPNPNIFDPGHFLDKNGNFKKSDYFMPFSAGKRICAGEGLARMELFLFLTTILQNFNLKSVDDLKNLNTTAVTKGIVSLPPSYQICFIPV
How it was run: as §1

[5] = biological target: CYP2C9 (Homo sapiens, UniProt P11712); experiment: DB289 consumption by recombinant CYP2C9; type: in vitro ADME; settings: 3.0 μM DB289, 100 pmol/ml P450, 15 min
How it was run: as §1

[6] = DB289 consumption in 10 individual HLM samples, correlation analysis; type: in vitro ADME, human; settings: 0.3 μM DB289
How it was run: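 Ten individual human liver microsome samples, each characterised by the supplier for P450 marker activities. Standard NADPH incubations at 37°C began with 0.3 μM substrate. Rate of disappearance measured by LC/MS/MS and plotted against each P450 marker activity. Pearson r calculated; p < 0.05 taken as significant.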

[7] = biological target: T1, CYP2A6; experiment: Inhibition of P450 activities by DB289: coumarin 7-hydroxylation; type: in vitro ADME; settings: 3.0 μM DB289, pooled HLMs 0.25 mg/ml
How it was run: as §2

[8] = Incubation of DB289 with pooled human liver microsomes; type: in vitro ADME; settings: 15 μM DB289, 0.2 mg/ml HLMs, NADPH
How it was run: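 Pooled liver microsomes (50 donors, mixed gender) at 0.2 mg/ml with 15 μM substrate in a 1 ml mix, equilibrated 5 min at 37°C, then started with NADPH. Aliquots taken at 0, 5, 15, 30 and 120 min into ice-cold acetonitrile. LC/UV at 359 nm against an external 0.1–15 μM calibration; metabolites identified by retention time versus synthetic standards. Single determination; controls lacked NADPH, protein or substrate.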

[9] = biological target: recombinant human CYP3A4 (Homo sapiens, UniProt P08684); experiment: DB289 consumption by recombinant CYP3A4; type: in vitro ADME; settings: 3.0 μM DB289, 50 pmol/ml P450, 15 min
Sequence of recombinant human CYP3A4 (P08684 2-503 limits assumed): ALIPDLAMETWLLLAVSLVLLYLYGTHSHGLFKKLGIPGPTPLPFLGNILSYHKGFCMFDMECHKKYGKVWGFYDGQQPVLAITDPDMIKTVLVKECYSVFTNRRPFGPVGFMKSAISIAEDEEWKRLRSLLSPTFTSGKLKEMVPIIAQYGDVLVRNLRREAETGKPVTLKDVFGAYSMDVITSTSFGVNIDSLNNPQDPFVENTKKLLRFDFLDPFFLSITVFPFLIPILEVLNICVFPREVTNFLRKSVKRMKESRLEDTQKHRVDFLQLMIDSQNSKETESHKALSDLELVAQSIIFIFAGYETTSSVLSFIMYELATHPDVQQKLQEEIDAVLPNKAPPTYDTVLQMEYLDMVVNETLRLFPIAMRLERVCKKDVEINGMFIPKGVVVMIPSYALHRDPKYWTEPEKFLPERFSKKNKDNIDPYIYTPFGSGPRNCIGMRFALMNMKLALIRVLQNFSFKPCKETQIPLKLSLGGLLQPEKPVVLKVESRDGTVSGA
How it was run: as §1

[10] = biological target: recombinant human CYP2C18 (Homo sapiens, UniProt P33260); experiment: DB289 consumption by recombinant CYP2C18; type: in vitro ADME; settings: 3.0 μM DB289, 50 pmol/ml P450, 15 min
Sequence of recombinant human CYP2C18 (P33260 26-490): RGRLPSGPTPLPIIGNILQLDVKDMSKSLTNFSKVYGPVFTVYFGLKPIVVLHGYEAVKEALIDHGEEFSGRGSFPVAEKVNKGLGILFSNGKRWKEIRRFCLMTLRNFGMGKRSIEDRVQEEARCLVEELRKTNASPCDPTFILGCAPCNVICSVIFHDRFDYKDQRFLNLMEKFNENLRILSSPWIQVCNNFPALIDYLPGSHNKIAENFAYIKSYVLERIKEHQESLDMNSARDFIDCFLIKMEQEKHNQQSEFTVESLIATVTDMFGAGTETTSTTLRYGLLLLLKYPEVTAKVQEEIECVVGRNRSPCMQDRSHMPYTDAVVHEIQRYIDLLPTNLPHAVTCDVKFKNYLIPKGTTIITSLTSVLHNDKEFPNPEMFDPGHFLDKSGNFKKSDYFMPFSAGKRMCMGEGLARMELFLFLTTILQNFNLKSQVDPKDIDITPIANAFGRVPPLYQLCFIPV

[11] = Kinetics of M1 formation by pooled HLMs; type: in vitro ADME, human
How it was run: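 Initial-rate conditions (<20% substrate consumption). Pooled microsomes at 0.02 mg/ml with substrate from 0.05 μM upward, in 250 μl. Equilibrated 5 min at 37°C, started with NADPH, run 3 min. M1 measured by LC/MS/MS. Mean of duplicates fitted to Michaelis-Menten by nonlinear regression, with an Eadie-Hofstee plot; CLint = Vmax/Km.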

[12] = biological target: T3, CYP2D6 (Homo sapiens, UniProt P10635); experiment: Inhibition of P450 activities by DB289: debrisoquine 4-hydroxylation; type: in vitro ADME; settings: 3.0 μM DB289, pooled HLMs 0.25 mg/ml
T3 sequence (P10635 whole entry): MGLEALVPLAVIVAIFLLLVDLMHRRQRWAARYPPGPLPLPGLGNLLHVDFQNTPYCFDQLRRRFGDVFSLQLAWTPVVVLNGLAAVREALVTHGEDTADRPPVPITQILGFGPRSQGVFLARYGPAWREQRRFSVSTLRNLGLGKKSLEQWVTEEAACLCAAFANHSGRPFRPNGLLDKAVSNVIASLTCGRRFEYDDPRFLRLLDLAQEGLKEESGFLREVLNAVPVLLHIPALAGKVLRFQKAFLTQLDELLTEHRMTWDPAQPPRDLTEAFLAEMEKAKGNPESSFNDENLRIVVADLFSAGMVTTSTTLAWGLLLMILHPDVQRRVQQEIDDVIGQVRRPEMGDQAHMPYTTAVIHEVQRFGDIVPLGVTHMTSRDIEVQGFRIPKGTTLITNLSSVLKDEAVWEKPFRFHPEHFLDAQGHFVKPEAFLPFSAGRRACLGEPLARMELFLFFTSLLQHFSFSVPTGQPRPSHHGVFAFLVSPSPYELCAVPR
How it was run: as §2

[13] = biological target: recombinant human CYP4F3A (Homo sapiens, UniProt Q08477); experiment: DB289 consumption by recombinant CYP4F3A; type: in vitro ADME; settings: 3.0 μM DB289, up to 120 min
Sequence of recombinant human CYP4F3A (Q08477 whole entry): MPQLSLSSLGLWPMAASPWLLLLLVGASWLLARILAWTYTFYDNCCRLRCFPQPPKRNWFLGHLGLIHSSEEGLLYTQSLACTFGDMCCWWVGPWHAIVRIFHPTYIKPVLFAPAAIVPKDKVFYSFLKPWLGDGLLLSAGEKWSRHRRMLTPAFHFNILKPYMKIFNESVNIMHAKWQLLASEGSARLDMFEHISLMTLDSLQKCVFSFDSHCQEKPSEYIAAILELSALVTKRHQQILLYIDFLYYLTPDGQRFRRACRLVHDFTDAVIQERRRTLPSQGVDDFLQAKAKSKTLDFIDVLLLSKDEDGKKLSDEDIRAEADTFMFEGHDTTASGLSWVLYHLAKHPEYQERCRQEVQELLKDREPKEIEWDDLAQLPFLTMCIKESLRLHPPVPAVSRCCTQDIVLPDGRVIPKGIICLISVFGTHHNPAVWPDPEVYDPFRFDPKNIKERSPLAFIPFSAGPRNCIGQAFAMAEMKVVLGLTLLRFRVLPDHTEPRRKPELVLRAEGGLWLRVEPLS

[14] = biological target: T2, CYP2C19; experiment: DB289 consumption by recombinant CYP2C19; type: in vitro ADME; settings: 3.0 μM DB289, 50 pmol/ml P450, 15 min
How it was run: as §1

[15] = biological target: recombinant human CYP4F12 (Homo sapiens, UniProt Q9HCS2); experiment: DB289 consumption by recombinant CYP4F12; type: in vitro ADME; settings: 3.0 μM DB289, 50 pmol/ml P450, 15 min
Sequence of recombinant human CYP4F12 (Q9HCS2 whole entry): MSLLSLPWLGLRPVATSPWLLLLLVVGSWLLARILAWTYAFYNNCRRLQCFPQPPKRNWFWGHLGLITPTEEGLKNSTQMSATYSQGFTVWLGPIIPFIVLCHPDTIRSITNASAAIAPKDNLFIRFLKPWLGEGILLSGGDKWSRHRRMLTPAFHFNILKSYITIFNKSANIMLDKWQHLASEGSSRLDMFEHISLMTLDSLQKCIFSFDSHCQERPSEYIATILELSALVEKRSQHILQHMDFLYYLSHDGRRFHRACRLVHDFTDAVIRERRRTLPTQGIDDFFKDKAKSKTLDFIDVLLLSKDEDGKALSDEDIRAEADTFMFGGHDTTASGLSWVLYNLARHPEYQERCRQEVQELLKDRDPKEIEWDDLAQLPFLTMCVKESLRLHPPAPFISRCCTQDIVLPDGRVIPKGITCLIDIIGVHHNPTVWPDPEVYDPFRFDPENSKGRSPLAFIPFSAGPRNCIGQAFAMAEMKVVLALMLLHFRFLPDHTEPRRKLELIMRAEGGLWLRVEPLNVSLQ
How it was run: (§3)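 A second recombinant panel (Supersomes; the CYP2J2, CYP3A7 and CYP4F forms coexpressed with reductase and cytochrome b5). Each enzyme was incubated alone with 3.0 μM substrate and NADPH in pH 7.4 phosphate/MgCl2 at 37°C for 15 min. Acetonitrile quench with internal standard, centrifugation, LC/MS/MS. Percent consumed normalised to 0 min. Control Supersomes; means of duplicates.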

[16] = biological target: T3, CYP2D6; experiment: DB289 consumption by recombinant CYP2D6; type: in vitro ADME; settings: 3.0 μM DB289, 50 pmol/ml P450, 15 min
How it was run: as §1

[17] = biological target: recombinant human CYP1A1 (Homo sapiens, UniProt P04798); experiment: DB289 consumption by recombinant CYP1A1; type: in vitro ADME; settings: 3.0 μM DB289, 50 pmol/ml P450, 15 min
Sequence of recombinant human CYP1A1 (P04798 whole entry): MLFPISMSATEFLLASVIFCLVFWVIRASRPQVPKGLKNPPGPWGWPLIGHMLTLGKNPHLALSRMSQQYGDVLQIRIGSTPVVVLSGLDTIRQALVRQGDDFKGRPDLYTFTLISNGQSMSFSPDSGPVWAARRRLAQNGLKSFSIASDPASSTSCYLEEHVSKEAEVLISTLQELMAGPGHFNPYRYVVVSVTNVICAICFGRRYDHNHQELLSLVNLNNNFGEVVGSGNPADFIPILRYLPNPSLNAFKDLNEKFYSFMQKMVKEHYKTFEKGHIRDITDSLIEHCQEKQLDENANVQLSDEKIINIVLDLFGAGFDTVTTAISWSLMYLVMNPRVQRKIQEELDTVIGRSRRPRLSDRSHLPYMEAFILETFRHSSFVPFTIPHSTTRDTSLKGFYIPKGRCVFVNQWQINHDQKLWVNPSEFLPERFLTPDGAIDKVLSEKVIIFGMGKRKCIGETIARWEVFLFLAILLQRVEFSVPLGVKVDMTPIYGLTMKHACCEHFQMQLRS
How it was run: as §1

[18] = biological target: T4, recombinant CYP4F3B (Homo sapiens, UniProt Q08477); experiment: DB289 consumption by recombinant CYP4F3B; type: in vitro ADME; settings: 3.0 μM DB289, 50 pmol/ml P450, 15 min
T4 sequence (Q08477 1-520 isoform Q08477-2): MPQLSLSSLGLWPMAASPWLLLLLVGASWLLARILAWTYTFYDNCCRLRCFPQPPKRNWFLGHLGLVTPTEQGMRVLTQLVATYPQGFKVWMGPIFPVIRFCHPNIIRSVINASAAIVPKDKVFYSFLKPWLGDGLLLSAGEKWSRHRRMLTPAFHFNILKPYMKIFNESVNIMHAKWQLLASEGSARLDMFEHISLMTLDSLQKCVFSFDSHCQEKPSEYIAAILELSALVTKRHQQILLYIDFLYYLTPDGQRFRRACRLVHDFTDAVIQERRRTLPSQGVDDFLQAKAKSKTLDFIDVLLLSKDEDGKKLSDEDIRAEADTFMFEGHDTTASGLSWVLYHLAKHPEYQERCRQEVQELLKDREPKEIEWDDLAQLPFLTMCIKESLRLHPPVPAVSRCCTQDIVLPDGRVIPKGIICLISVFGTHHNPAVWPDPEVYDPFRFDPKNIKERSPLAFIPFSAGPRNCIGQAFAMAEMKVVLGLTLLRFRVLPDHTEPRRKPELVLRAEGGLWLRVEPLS
How it was run: as §3

T1 sequence (P11509 whole entry): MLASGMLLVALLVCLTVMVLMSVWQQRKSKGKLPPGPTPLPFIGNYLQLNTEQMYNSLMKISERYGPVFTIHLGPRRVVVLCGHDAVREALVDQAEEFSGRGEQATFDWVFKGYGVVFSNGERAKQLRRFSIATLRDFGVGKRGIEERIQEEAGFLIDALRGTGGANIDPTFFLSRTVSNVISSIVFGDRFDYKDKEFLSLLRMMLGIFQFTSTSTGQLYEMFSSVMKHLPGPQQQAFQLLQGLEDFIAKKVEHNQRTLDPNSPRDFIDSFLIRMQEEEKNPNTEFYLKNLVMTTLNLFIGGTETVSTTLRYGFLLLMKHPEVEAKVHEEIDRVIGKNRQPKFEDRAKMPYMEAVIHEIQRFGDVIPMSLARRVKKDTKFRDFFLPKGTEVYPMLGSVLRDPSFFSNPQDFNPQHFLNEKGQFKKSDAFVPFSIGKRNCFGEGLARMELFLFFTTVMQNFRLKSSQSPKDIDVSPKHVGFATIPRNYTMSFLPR

CON=C(N)c1ccc(-c2ccc(-c3ccc(C(N)=NOC)cc3)o2)cc1 [DB289, 2,5-bis(4-amidinophenyl)furan-bis-O-methylamidoxime]
percentage of substrate consumed [1]: less than 5%
inhibition of CYP2E1 activity [2]: minimal to no inhibition
inhibition of CYP2C19 activity [3]: minimal to no inhibition
percentage of substrate consumed [4]: 5%
percentage of substrate consumed [5]: less than 5%
variation of rate of DB289 consumption among 10 individual HLMs [6]: 4 fold
inhibition of CYP2A6 activity [7]: minimal to no inhibition
half-life in pooled HLM [8]: 12 min
time by which DB289 was completely consumed [8]: ≤ 120 min
percentage of substrate consumed [9]: 18%
percentage of substrate consumed [10]: less than 5%
Vmax ([11]; DB289 O-demethylation in HLMs): 3770 pmol/min/mg protein
Vmax ([11]; M1 formation, 0.02 mg/ml HLM, 3 min): 3.8 nmol/min/mg protein
Vmax ([11]; M1 formation, 0.02 mg/ml HLM, 3 min, total P450): 10.5 nmol/min/nmol P450
inhibition of CYP2D6 activity [12]: minimal to no inhibition
DB289 consumption [13]: little DB289 consumption
percentage of substrate consumed [14]: less than 5%
percentage of substrate consumed [15]: 10%
percentage of substrate consumed [16]: 9%
percentage of substrate consumed [17]: 82%
percentage of substrate consumed [18]: 40%
